One data set relates to L1210. The data set can be described thus: Concentration of compound required to inhibit the cellular protein biosynthesis by 50%. In kind it is functional, cell-based. As to conditions: Mus musculus. The gist of the method:
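Murine L1210 leukemia cells grown in RPMI 1640 with 5% fetal calf serum, penicillin/streptomycin, 37 °C, 5% CO2, passaged every 2–3 days. Log-phase cells seeded at final 0.05×10^6 cells/mL and exposed 48 h. Growth inhibition read as cellular protein content; EC50 = concentration giving 50% inhibition. At least four runs, mean ± SEM.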

The next data set is filed under the species Equus caballus. As to the kind of experiment: (§1) Concentration of substrate at which the amount of total cytochrome c reduction is decreased by 10%. In kind it is functional. The gist of the method:
(§2)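 NADH dehydrogenase substrate assay: decrease in enzymatic cytochrome c reduction at low NADH. Mixture of […], 0–200 μM compound, 10 μM NADH, 0.125 units/mL NADH dehydrogenase, 50 μg/mL SOD, 0.50 M HEPES pH 7.4. IC10 = substrate concentration reducing total cytochrome c reduction by 10%.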

Data set [1] is described as follows: (§3) Activity of NADH dehydrogenase was determined. In kind it is functional. The gist of the method:
(§4)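 Enzymatic NADH oxidation stimulated by compound: reaction with 100 μM test compound, 100 μM NADH, NADH dehydrogenase at the stated activity, in 0.05 M HEPES pH 7.4.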

Data set [2] deals with P388. The data set can be described thus: (§5) Ratio of medium survival time of the treated to the control mice at the dose of 100 (mg/kg). In kind it is functional, Mus musculus.
Data set [3] has as its system P388. As to the kind of experiment: Ratio of medium survival time of the treated to the control mice at the dose of 50 (mg/kg). In kind it is functional, Mus musculus.
Data set [4] in a line: Ratio of toxic deaths/survivors 7 days after the day 5 injection as a measure of drug toxicity at the dose of 100 (mg/kg). In kind it is organism-based. Conditions: in vivo, 168 h. The gist of the method:
(§6)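 P388 leukemia model in (BALB/c × DBA/2) F1 mice, 10^6 cells ip on day 0. Toxicity was scored as toxic deaths/survivors 7 days after the day-5 injection.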

Data set [5] in a line: NADH oxidation by the compound was determined. In kind it is functional. In outline:
as §4

A short description of data set [6]: Ratio of toxic deaths/survivors 7 days after the day 5 injection as a measure of drug toxicity at the dose of 50 (mg/kg). In kind it is organism-based. Conditions: in vivo, 168 h. The gist of the method: as §6
For data set [7], the target named is NADH-ubiquinone oxidoreductase chain 4 (Homo sapiens) (UniProt P03905). The data set is described as §1. In kind it is functional. The gist of the method:
as §2

Data set [8] is described as follows: Ratio of toxic deaths/survivors 7 days after the day 5 injection as a measure of drug toxicity. As to conditions: 168 h. The gist of the method: as §6
For data set [9], the system named is P388. As to the kind of experiment: ratio of medium survival time of the treated to the control mice at the dose of 50 (mg/kg). In kind it is functional, Mus musculus.
The subject of data set [10] is P388. The data set can be described thus: ratio of medium survival time of the treated to the control mice at the dose of 25 (mg/kg). In kind it is functional, Mus musculus.
Data set [11] is described as follows: Ratio of toxic deaths/survivors 7 days after the day 5 injection as a measure of drug toxicity at the dose of 25 (mg/kg). In kind it is organism-based. Conditions: in vivo, 168 h. The gist of the method: as §6
The test system of data set [12] is Mus musculus. The data set is described as §5. In kind it is functional.
A short description of data set [13]: Ratio of toxic deaths/survivors 7 days after the day 5 injection as a measure of drug toxicity at the dose of 200 (mg/kg). As to conditions: in vivo, 168 h. In kind it is organism-based. In outline: as §6
The subject of data set [14] is Mus musculus. The data set can be described thus: Ratio of medium survival time of the treated to the control mice at the dose of 200 (mg/kg). In kind it is functional.
In data set [15] the target is NADH-ubiquinone oxidoreductase chain 4 (Homo sapiens) (UniProt P03905). Described as §3. In kind it is functional. The gist of the method: as §4
Chain of NADH-ubiquinone oxidoreductase chain 4 (Homo sapiens) (P03905 whole entry, looked up): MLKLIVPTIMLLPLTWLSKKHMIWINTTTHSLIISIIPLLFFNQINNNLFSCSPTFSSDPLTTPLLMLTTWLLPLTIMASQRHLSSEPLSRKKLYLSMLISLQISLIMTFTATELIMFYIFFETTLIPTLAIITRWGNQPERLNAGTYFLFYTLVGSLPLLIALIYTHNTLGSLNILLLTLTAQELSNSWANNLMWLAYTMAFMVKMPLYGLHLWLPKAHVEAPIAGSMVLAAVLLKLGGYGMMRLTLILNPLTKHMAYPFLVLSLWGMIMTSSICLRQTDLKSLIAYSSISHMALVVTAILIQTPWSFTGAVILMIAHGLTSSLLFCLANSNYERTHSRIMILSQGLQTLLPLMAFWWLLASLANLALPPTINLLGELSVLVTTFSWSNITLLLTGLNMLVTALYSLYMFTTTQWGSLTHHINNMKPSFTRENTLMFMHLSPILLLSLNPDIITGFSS
For data set [16], the system named is P388. The data set can be described thus: ratio of medium survival time of the treated to the control mice at the dose of 12.50 (mg/kg). In kind it is functional, Mus musculus.
For data set [17], the system named is P388. The data set can be described thus: ratio of medium survival time of the treated to the control mice at the dose of 3.12 (mg/kg). In kind it is functional, Mus musculus.
In data set [18] the test system is P388. The data set can be described thus: ratio of medium survival time of the treated to the control mice at the dose of 6.25 (mg/kg). In kind it is functional, Mus musculus.
Data set [19] can be described thus: Ratio of toxic deaths/survivors 7 days after the day 5 injection as a measure of drug toxicity at the dose of 12.50 (mg/kg). In kind it is functional. In outline:
as §6

A short description of data set [20]: Ratio of toxic deaths/survivors 7 days after the day 5 injection as a measure of drug toxicity at the dose of 6.25 (mg/kg). In kind it is functional. In outline:
as §6

The nature of data set [21]: Ratio of toxic deaths/survivors 7 days after the day 5 injection as a measure of drug toxicity at the dose of 3.12 (mg/kg). In kind it is functional. The gist of the method:
as §6

Each structure is given as a SMILES string. Where only a bound is given, the exact number is not on record here.

In the data set with L1210, `NCCCNc1ccc2ncnc3c2c1C(=O)c1ccccc1-3` came in with an EC50 of 546 nM. Moreover, the IC10 in the data set filed under Equus caballus was > 300 µM. Moreover, the results for the Activity in data set [1] and in data set [5] were 0.75 U/mL and 4.7 µM/min, respectively. Moreover, the T/C with P388 [2] and in the data set on P388 [3] was 127% each time. The results for the ToxD/Surv in [4] and in data set [6] were 4 and 7, respectively.
As for `O=C1c2ccccc2-c2ncnc3ccc(NCCNCCO)c1c23`, the midpoint of the response with L1210, the EC50, lay at 296 nM. In addition, the IC10 in [7] (Equus caballus) is > 300 µM. Moreover, the Activity worked out at 0.75 U/mL in [1] and 7.4 µM/min in [5]. The values for the T/C in the data set on P388 [2] and in the data set with P388 [3] were 255% and 173%, respectively. Further, the ToxD/Surv in [8] was found to be 7.
Regarding `CNCCNc1ccc2ncnc3c2c1C(=O)c1ccccc1-3`, in the data set on L1210, the EC50 amounted to 268 nM. The IC10 in the data set filed under Equus caballus is > 300 µM. The Activity in [1] came out at 0.75 U/mL; in data set [5] it was 7.6 µM/min. The T/C in the data set on P388 [2] was determined as 164%; in the data set with P388 [3], 146%. Further, the ToxD/Surv in data set [4] and in data set [6] was 6 each time.
In the data set with L1210, `CN(C)CCNc1ccc2ncnc3c2c1C(=O)c1ccccc1-3` gave a concentration for a half-maximal effect (EC50) of 203 nM. Moreover, the concentration for an effect of 10% (IC10) in the data set filed under Equus caballus was > 300 µM. For the same compound, the figures for the Activity in data set [1] and in data set [5] were 0.75 U/mL and 6.5 µM/min, respectively. Further, the T/C is recorded as 209% in the data set with P388 [2] and 155% in the data set on P388 [9]. Moreover, the ToxD/Surv in data set [4] and in [6] was 6 each time.
On to `NCCNc1ccc2ncnc3c2c1C(=O)c1ccccc1-3`, for which the EC50 in the data set on L1210 was found to be 379 nM. The IC10 in the data set filed under Equus caballus is > 300 µM. Besides, the Activity in data set [1] worked out at 0.75 U/mL; in [5] it was 4.5 µM/min. The T/C with P388 [3] turned out to be 150%; with P388 [10], 140%. Also, the ToxD/Surv in data set [11] and in data set [6] was 7 each time.
Regarding `Nc1ccc2ncnc3c2c1C(=O)c1ccccc1-3`, the EC50 with L1210 turned out to be 945 nM. Further, the T/C in the data set on Mus musculus [12] and in the data set with Mus musculus [14] was 100% throughout. The ToxD/Surv in data set [4] and in [13] was 0 in each case.
Consider `COc1cccc2c1C(=O)c1c(O)c3c(c(O)c1C2=O)C[C@@](O)(C(C)=O)C[C@@H]3O[C@H]1C[C@H](N)[C@H](O)[C@H](C)O1`, for which the IC10 in data set [7] (Equus caballus) amounted to 2 µM. Besides, in data set [15], the Activity worked out at 0.15 units ml-1. In [5], this compound had an Oxidation of 33 µM/min.
With `COc1cccc2c1C(=O)c1c(O)c3c(c(O)c1C2=O)C[C@@](O)(C(=O)CO)C[C@@H]3O[C@H]1C[C@H](N)[C@H](O)[C@H](C)O1`, the Activity in data set [15] was 0.15 units ml-1. The Oxidation in [5] is 30.1 µM/min.
`O=C1c2ccccc2C(=O)c2c(NCCNCCO)ccc(NCCNCCO)c21` [AMETANTRONE]: in the data set on L1210, the midpoint of the response, the EC50, lay at 275 nM. The compound further gave an IC10 in [7] of 114 µM. In addition, the Activity in data set [15] was found to be 0.75 units ml-1. The figures for the T/C in the data set on P388 [16], in the data set with P388 [17] and in the data set with P388 [18] were 300%, 190% and 210%, respectively. The ToxD/Surv in data set [19], in [20] and in data set [21] was 6 in each case. The Oxidation in [5] came out at 8.8 µM/min.
With `CCN(CC)CCNc1ccc2ncnc3c2c1C(=O)c1ccccc1-3`, the EC50 with L1210 was 460 nM. Also, the IC10 in the data set filed under Equus caballus is > 300 µM. Further, the Activity was 0.75 U/mL in data set [1] and 7 µM/min in [5]. The T/C in the data set with P388 [2] was 180%; in the data set with P388 [3], 140%. For the same compound, the ToxD/Surv in [4] is recorded as 7; in [6], 5.

Usually EC50 stands for the concentration giving half of the maximal effect. A higher EC50 goes with a need for much substance. For orientation: IC10 means the concentration at which the effect reaches the 10% level. A high value points to a need for much substance. The T/C is the result in the treated group divided by that in the control group, in per cent.

The record behind these values is ChEMBL document CHEMBL1126673, “6-[(aminoalkyl)amino]-substituted 7H-benzo[e]perimidin-7-ones as novel antineoplastic agents. Synthesis and biological evaluation” (J Med Chem, 1993).
